Columns and labels:
[1] = target: T1, GABA-A receptor; alpha-1/beta-2/gamma-2 (Homo sapiens, UniProt P14867+P18507+P47870); assay: Antagonist activity at human GABAA alpha-1-beta-2-gamma-2 receptor expressed in mouse tsA201 cells by FMP red assay; assay type: functional, cell-based
T1 sequence (P14867 whole entry): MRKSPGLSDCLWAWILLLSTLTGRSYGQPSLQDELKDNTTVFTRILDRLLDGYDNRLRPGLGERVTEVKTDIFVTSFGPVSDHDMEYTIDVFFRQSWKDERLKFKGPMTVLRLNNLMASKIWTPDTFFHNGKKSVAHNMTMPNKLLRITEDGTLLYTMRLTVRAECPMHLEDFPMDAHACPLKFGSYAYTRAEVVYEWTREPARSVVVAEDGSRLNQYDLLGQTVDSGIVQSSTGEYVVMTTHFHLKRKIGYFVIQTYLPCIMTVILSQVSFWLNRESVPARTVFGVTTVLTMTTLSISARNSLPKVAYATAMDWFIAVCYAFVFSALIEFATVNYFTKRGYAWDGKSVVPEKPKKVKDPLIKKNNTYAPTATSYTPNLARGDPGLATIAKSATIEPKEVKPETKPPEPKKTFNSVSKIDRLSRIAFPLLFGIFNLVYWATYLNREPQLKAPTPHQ
T1 sequence (P47870 whole entry): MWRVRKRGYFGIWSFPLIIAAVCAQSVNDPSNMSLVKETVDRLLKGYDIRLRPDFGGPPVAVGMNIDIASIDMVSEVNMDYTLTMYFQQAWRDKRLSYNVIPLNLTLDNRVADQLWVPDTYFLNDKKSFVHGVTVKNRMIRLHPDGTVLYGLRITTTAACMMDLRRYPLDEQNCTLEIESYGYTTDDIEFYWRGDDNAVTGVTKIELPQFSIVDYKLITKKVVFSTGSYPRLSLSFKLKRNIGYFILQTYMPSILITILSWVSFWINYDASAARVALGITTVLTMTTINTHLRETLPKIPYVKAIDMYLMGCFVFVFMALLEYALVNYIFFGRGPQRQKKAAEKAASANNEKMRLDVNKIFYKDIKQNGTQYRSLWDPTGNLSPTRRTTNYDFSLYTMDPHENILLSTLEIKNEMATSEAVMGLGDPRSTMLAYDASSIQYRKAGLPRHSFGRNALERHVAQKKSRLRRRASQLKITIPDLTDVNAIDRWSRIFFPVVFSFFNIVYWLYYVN
T1 sequence (P18507 whole entry): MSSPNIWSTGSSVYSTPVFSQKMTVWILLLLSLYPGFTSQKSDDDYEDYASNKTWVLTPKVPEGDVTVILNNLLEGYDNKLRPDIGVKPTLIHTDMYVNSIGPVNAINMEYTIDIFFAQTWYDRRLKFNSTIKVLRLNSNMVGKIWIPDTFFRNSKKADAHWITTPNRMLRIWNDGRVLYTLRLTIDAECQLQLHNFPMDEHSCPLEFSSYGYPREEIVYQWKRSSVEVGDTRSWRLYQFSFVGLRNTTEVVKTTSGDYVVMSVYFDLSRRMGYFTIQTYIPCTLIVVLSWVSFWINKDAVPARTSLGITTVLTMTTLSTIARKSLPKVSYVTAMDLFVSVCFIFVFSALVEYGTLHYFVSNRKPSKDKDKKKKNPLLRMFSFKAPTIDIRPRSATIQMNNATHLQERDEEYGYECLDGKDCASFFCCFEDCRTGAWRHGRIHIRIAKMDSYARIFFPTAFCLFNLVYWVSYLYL
Procedure, shortened: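 Human α1β2γ2S GABAA receptor transiently expressed in tsA201 cells; FLIPR membrane potential (FMP) red assay. […] Compounds tested up to 500 μM. Values given as IC50 [pIC50 ± SEM].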

[2] = Displacement of [3H]muscimol from GABAA in rat synaptic membrane by scintillation counting; assay type: cell membranes
Procedure, shortened: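 Rat brain synaptic membrane preparations; native GABAA receptor binding measured by displacement of [3H]muscimol. Ki reported as mean [mean pKi ± SEM] of three to four independent experiments.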

[3] = target: T1, GABA-A receptor; alpha-1/beta-2/gamma-2; assay: Agonist activity at human GABAA alpha-1-beta-2-gamma-2 receptor expressed in mouse tsA201 cells at < 500 uM by FMP red assay; assay type: functional, cell-based
Procedure, shortened: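 Human α1β2γ2S GABA-A receptor transiently expressed in tsA201 cells; agonist-mode FLIPR membrane potential (FMP) red assay measuring the fluorescence change in membrane potential; compounds tested at concentrations up to 500 μM.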

[4] = Displacement of [3H]muscimol from GABAA in rat synaptic membrane in presence of 10% DMSO by scintillation counting; assay type: cell membranes

| IC50 [1] | Ki [2] | pKi [2] | Ki [4] | pKi [4] | Compound | IC50 ([3]; read-out: IC50) | IC50 ([3]; read-out: pIC50 (converted)) |
| --- | --- | --- | --- | --- | --- | --- | --- |
| 0.21 µM | 0.03 µM | 7.55 | – | – | Cl.On1cc(C2CCNCC2)c(-c2cccc(-c3ccccc3)c2)n1 | – | – |
| 0.79 µM | 0.033 µM | 7.48 | – | – | Cl.On1ncc(C2CCNCC2)c1Cc1ccc2ccccc2c1 | – | – |
| 1.8 µM | 0.049 µM | – | – | – | Oc1noc(C2CCNCC2)c1Cc1ccc2ccccc2c1 | – | – |
| 0.024 µM | – | – | – | – | Cl.On1ncc(C2CCNCC2)c1-c1cccc(-c2ccccc2)c1 | – | – |
| – | 0.22 µM | – | – | – | Oc1noc(C2CCNCC2)c1-c1ccccc1 | – | – |
| 3.2 µM | – | – | 1.5 µM | 5.84 | Cl.On1nc(-c2ccccc2)c(C2CCNCC2)c1Cc1ccc2ccccc2c1 | – | – |
| – | 0.01 µM | – | – | – | Oc1noc(C2CCNCC2)c1Cc1ccc2ccccc2c1Br | – | – |
| 0.15 µM | 0.022 µM | 7.65 | – | – | Br.On1ncc(C2CCNCC2)c1-c1ccccc1 | – | – |
| 1.9 µM | 0.24 µM | 6.62 | – | – | Cc1cccc(-c2nn(O)cc2C2CCNCC2)c1.Cl | – | – |
| 1.4 µM | 0.42 µM | 6.39 | – | – | Br.On1cc(C2CCNCC2)c(-c2ccc(-c3ccccc3)cc2)n1 | – | – |
| 8.3 µM | 0.36 µM | 6.45 | – | – | Cl.On1cc(C2CCNCC2)c(Cc2ccccc2)n1 | – | – |
| 1.9 µM | 0.27 µM | 6.57 | – | – | Br.On1cc(C2CCNCC2)c(-c2ccccc2)n1 | – | – |
| 2.6 µM | 0.67 µM | 6.17 | – | – | Cc1ccccc1-c1nn(O)cc1C1CCNCC1.Cl | – | – |
| – | – | – | 0.022 µM | 7.66 | Br.On1nc(Cc2ccc3ccccc3c2)c(C2CCNCC2)c1-c1ccccc1 | – | – |
| 1.4 µM | 0.32 µM | 6.5 | – | – | Br.Cc1ccc(-c2nn(O)cc2C2CCNCC2)cc1 | – | – |
| 0.078 µM | 0.01 µM | – | – | – | Oc1noc(C2CCNCC2)c1-c1cccc(-c2ccccc2)c1 | – | – |
| 0.17 µM | 0.003 µM | 8.55 | – | – | Br.On1cc(C2CCNCC2)c(Cc2ccc3ccccc3c2)n1 | – | – |
| 0.48 µM | – | – | 0.0095 µM | 8.07 | Cl.On1ncc(C2CCNCC2)c1Cc1ccc2ccccc2c1Br | – | – |

| Compound | IC50 [1] | Ki [2] | pKi [2] | Ki [4] | pKi [4] | IC50 ([3]; read-out: IC50) | IC50 ([3]; read-out: pIC50 (converted)) |
| --- | --- | --- | --- | --- | --- | --- | --- |
| Cl.On1cc(C2CCNCC2)cn1 | – | 10 µM | 4.99 | – | – | > 500 µM | > 501 µM |
| Br.Cc1nn(O)cc1C1CCNCC1 | 66 µM | 5 µM | 5.31 | – | – | – | – |
